Data from PMC8550878 (Journal of medicinal chemistry, 2021).
Non-standard residues stand in square brackets, D forms with d. Residues, ends and D or L forms follow the SMILES beside them. No end group written: not given here. *: point of attachment. Benzoyl(2-OMe,5-SO2F) = COc1ccc(S(=O)(=O)F)cc1C(=O)*; Biotin = O=C1N[C@H]2[C@H](CS[C@H]2CCCCC(=O)*)N1; X1 = Cc1ccc(S(=O)(=O)F)cc1C(=O)*; hSer = N[C@@H](CCO)C(=O)O; Nle = CCCC[C@H](N)C(=O)O; Abu = CC[C@H](N)C(=O)O; Dap = NC[C@H](N)C(=O)O; Ahx = NCCCCCC(=O)O

Key:
hMcl-1 [1] = biological target: T1, hMcl-1 (Homo sapiens, UniProt Q07820); assay: DELFIA displacement assay, hMcl-1; format: binding
[2] = tested on: Mcl-1 in A549 cell lysates; assay: Covalent adduct in spiked A549 cell lysates by immunoblotting; format: binding, human; details: A549 cell lysates spiked with 100 μM compound for 1 h at 37 °C, western blot
Summary of the method: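 A549 cells grown in Ham's F-12 with GlutaMAX, 10% FBS, PenStrep and 0.5 μg/mL puromycin. Harvested cells were lysed for 20 min on ice in Tris pH 7.4 buffer with Triton X-100, deoxycholate, SDS, IGEPAL, EDTA, protease and phosphatase inhibitors. Cleared, protein-quantified supernatant was incubated with DMSO or 100 μM test compound for 1 h at 37 °C. Then SDS-PAGE, PVDF transfer, milk block, anti-Mcl-1 and β-tubulin overnight at 4 °C, HRP secondary, ECL.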

Mcl-1 in A549 cells = assay: Mcl-1 protein levels in A549 cells by immunoblotting; format: cell-based, human; details: 50 or 100 μM compound, 2 h, western blot relative to β-tubulin
Summary of the method: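 A549 cells grown in Ham's F-12 with GlutaMAX, 10% FBS, 1% PenStrep and 0.5 μg/mL puromycin. Cells were exposed to DMSO or test compound (50 or 100 μM) for 2 h, with or without 30 min pre-treatment with 1 μM carfilzomib. Lysates were run on SDS-PAGE, transferred to PVDF, blocked in 5% milk/TBS-T, probed overnight at 4 °C for Mcl-1 and β-tubulin, then HRP secondary and ECL detection.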

hBfl-1 = biological target: T2, hBfl-1 (Homo sapiens, UniProt Q16548); assay: DELFIA displacement assay, hBfl-1; format: binding
T2 sequence (Q16548 1-149): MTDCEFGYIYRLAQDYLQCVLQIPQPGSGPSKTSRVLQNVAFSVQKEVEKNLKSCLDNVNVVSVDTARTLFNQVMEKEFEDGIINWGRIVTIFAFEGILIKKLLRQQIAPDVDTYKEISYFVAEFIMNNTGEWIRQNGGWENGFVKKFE

Solubility = format: physicochemical; details: qualitative, relative to peptides 10 and 11
hMcl-1 [3] = biological target: T1, hMcl-1; assay: Mass spectrometry of covalent adduct; format: binding; details: protein alone 18,763 Da (Figure S1)
hMcl-1 construct = assay: In vitro denaturation thermal shift; format: binding, human; details: hMcl-1 construct used for biochemical and crystallization studies (Figure S4)
[4] = biological target: T3, hMcl-1 (residues 172–323) with N-terminal His tag (human, UniProt Q07820 172-323); assay: DELFIA displacement assay
[5] = biological target: T4, hBfl-1 (residues 1–149) with N-terminal His tag (human, UniProt Q16548 1-149); assay: DELFIA displacement assay
T4 sequence (looked up): T2 sequence (Q16548 1-149)

[6] = biological target: T3, hMcl-1 (residues 172–323) with …; assay: DELFIA displacement assay; remark: listed apart in the source

T1 sequence (Q07820 172-323): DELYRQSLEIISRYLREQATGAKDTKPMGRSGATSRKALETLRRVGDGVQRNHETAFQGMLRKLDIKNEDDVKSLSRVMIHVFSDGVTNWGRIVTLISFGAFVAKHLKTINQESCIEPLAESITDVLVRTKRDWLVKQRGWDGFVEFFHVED
T3 sequence (Q07820 172-323): as above

AIAQLLRRIGDAF-NH2 [Compound 8]
IC50 (hMcl-1 [1]): ~1.8 µM

CC[C@H](C)[C@H](NC(=O)[C@H](CCCNC(=N)N)NC(=O)[C@H](CCCNC(=N)N)NC(=O)[C@H](CC(C)C)NC(=O)[C@H](CCC(N)=O)NC(=O)[C@H](CCC(=O)O)NC(=O)[C@H](C)NC(=O)[C@@H](NC(=O)[C@H](CNC(=O)c1cc(S(=O)(=O)F)ccc1OC)NC(C)=O)[C@@H](C)CC)C(=O)NCC(=O)N[C@@H](CC(=O)O)C(=O)N[C@@H](CCCNC(=N)N)C(=O)N[C@@H](Cc1ccccc1)C(N)=O [Compound 16] (Ac-[Dap](Benzoyl(2-OMe,5-SO2F))IAEQLRRIGDRF-NH2)
covalent adduct with Mcl-1 by band shift in cell lysates [2]: Covalent adduct was detected | Mcl-1 protein levels (Mcl-1 in A549 cells): decrease in Mcl-1 protein levels

Ac-AIAEQLRRIGDRF-NH2 [Compound 12]
IC50 (hBfl-1): > 10 µM | solubility (Solubility): increased solubility

CC[C@H](C)[C@H](NC(=O)[C@H](CCCNC(=N)N)NC(=O)[C@H](CCCNC(=N)N)NC(=O)[C@H](CC(C)C)NC(=O)[C@H](CCC(N)=O)NC(=O)[C@H](CCC(=O)O)NC(=O)[C@H](C)NC(=O)[C@@H](NC(=O)[C@H](CNC(=O)c1cc(S(=O)(=O)F)ccc1C)NC(C)=O)[C@@H](C)CC)C(=O)NCC(=O)N[C@@H](CC(=O)O)C(=O)N[C@@H](CCCNC(=N)N)C(=O)N[C@@H](Cc1ccccc1)C(N)=O [Compound 15] (Ac-[Dap](X1)IAEQLRRIGDRF-NH2)
MW of hMcl-1 after incubation with compound (hMcl-1 [3]): 20,544 Da | denaturation thermal shift (hMcl-1 construct): 23 °C

AIAQVLRRIGDAF-NH2 [Compound 7]
IC50 (hMcl-1 [1]): ~1.8 µM

B1: biotinylated-BH3 peptide (biotin-AHA-EDIIRNIARHLAQVGDSMDR-NH2) (peptide)
peptide: {Biotin-Ahx}-EDIIRNIARHLAQVGDSMDR-NH2
SMILES: CC[C@H](C)[C@H](NC(=O)[C@H](CC(N)=O)NC(=O)[C@H](CCCNC(=N)N)NC(=O)[C@@H](NC(=O)[C@@H](NC(=O)[C@H](CC(=O)O)NC(=O)[C@H](CCC(=O)O)NC(=O)CCCCCNC(=O)CCCC[C@@H]1SC[C@@H]2NC(=O)N[C@@H]21)[C@@H](C)CC)[C@@H](C)CC)C(=O)N[C@@H](C)C(=O)N[C@@H](CCCNC(=N)N)C(=O)N[C@@H](Cc1c[nH]cn1)C(=O)N[C@@H](CC(C)C)C(=O)N[C@@H](C)C(=O)N[C@@H](CCC(N)=O)C(=O)N[C@H](C(=O)NCC(=O)N[C@@H](CC(=O)O)C(=O)N[C@@H](CO)C(=O)N[C@@H](CCSC)C(=O)N[C@@H](CC(=O)O)C(=O)N[C@@H](CCCNC(=N)N)C(N)=O)C(C)C
binding result [4]: binds | binding result [5]: binds

B2: peptide 6 (peptide)
chain: H-AIAQ[Abu]LRRIGDAF-NH2
SMILES: CC[C@H](NC(=O)[C@H](CCC(N)=O)NC(=O)[C@H](C)NC(=O)[C@@H](NC(=O)[C@H](C)N)[C@@H](C)CC)C(=O)N[C@@H](CC(C)C)C(=O)N[C@@H](CCCNC(=N)N)C(=O)N[C@@H](CCCNC(=N)N)C(=O)N[C@H](C(=O)NCC(=O)N[C@@H](CC(=O)O)C(=O)N[C@@H](C)C(=O)N[C@@H](Cc1ccccc1)C(N)=O)[C@@H](C)CC
IC50 [6]: ~1.3 µM

B3: peptide 5 (peptide)
chain: H-AIAQALRRIGDA[Nle]-NH2
SMILES: CCCC[C@H](NC(=O)[C@H](C)NC(=O)[C@H](CC(=O)O)NC(=O)CNC(=O)[C@@H](NC(=O)[C@H](CCCNC(=N)N)NC(=O)[C@H](CCCNC(=N)N)NC(=O)[C@H](CC(C)C)NC(=O)[C@H](C)NC(=O)[C@H](CCC(N)=O)NC(=O)[C@H](C)NC(=O)[C@@H](NC(=O)[C@H](C)N)[C@@H](C)CC)[C@@H](C)CC)C(N)=O
IC50 [6]: ~1.6 µM

B4: peptide 2 (peptide)
peptide: H-AIAQALRRIGDAY-NH2
IC50 [6]: > 3.6 µM

B5: peptide 10 (peptide)
peptide: Ac-AIAEALRRIGDAF-NH2
IC50 [6]: 0.261 µM

B6: peptide 3 (peptide)
peptide: H-AIAQALRRIGDAR-NH2
IC50 [6]: > 10 µM

B7: peptide 11 (peptide)
peptide: H-AIAEQLRRIGDAF-NH2
IC50 [6]: 0.313 µM

B8: peptide 4 (peptide)
peptide: H-AIAQALRRIGDAL-NH2
IC50 [6]: 1.2 µM

B9: peptide 12 (peptide)
peptide: Ac-AIAEQLRRIGDRF-NH2
IC50 [6]: 0.57 µM

B10: peptide 9 (peptide)
chain: H-AIAQ[hSer]LRRIGDAF-NH2
SMILES: CC[C@H](C)[C@H](NC(=O)[C@H](C)N)C(=O)N[C@@H](C)C(=O)N[C@@H](CCC(N)=O)C(=O)N[C@@H](CCO)C(=O)N[C@@H](CC(C)C)C(=O)N[C@@H](CCCNC(=N)N)C(=O)N[C@@H](CCCNC(=N)N)C(=O)N[C@H](C(=O)NCC(=O)N[C@@H](CC(=O)O)C(=O)N[C@@H](C)C(=O)N[C@@H](Cc1ccccc1)C(N)=O)[C@@H](C)CC
IC50 [6]: ~3 µM
